# Calls of active or inactive are those of the source. The rule behind the calls is not given here.
# How the values were obtained:
# [1] = tested on: Bacillus spizizenii; experiment: Antibacterial activity against Bacillus subtilis ATCC 6633 after 16 to 48 hrs; format: functional
# How it was run: (§1)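 Bacterial MIC assay run in triplicate and read after 16−48 h incubation. Kanamycin and ampicillin served as positive controls.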
# [2] = tested on: A549; experiment: Cytotoxicity against human A549 cells assessed as decrease in cell viability after 48 hrs; format: functional, cell-based; conditions: A549, 48 h
# How it was run: (§2)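 Human cancer cell line viability assay run in triplicate with 48 h compound exposure. IC50 derived from viability data. Actinomycin D served as the positive control.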
# [3] = tested on: Mycolicibacterium aurum; experiment: Antimycobacterial activity against Mycobacterium aurum ATCC 23366 after 16 to 48 hrs; format: functional; how it was run: as §1
# [4] = tested on: Staphylococcus aureus; experiment: Antibacterial activity against Staphylococcus aureus ATCC 6538 after 16 to 48 hrs; format: functional; how it was run: as §1
# [5] = tested on: Micrococcus luteus; experiment: Antibacterial activity against Micrococcus luteus NRRL B-287 after 16 to 48 hrs; format: functional; how it was run: as §1
# [6] = tested on: PC-3; experiment: Cytotoxicity against human PC3 cells assessed as decrease in cell viability after 48 hrs; format: functional, cell-based; conditions: PC-3, 48 h; how it was run: as §2
# [7] = tested on: A549; experiment: Cytotoxicity against human A549 cells assessed as decrease in cell viability at 100 uM after 48 hrs; format: functional, cell-based
# How it was run: (§3)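 Cell viability measured in triplicate after 48 h exposure to a single 100 μM concentration. Actinomycin D served as the positive control.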
# [8] = tested on: PC-3; experiment: Cytotoxicity against human PC3 cells assessed as decrease in cell viability at 100 uM after 48 hrs; format: functional, cell-based; how it was run: as §3
MIC [1] [µM],MIC [3] [µM],MIC [4] [µM],MIC [5] [µM],SMILES,IC50 [2] [nM],IC50 [6] [nM],Activity [7],Activity [8]
4 to 30,4 to 30,4 to 30,4 to 30,COc1ccc(C[C@H](N)C(=O)N[C@H]2[C@@H](O)[C@H](n3cnc4c(N(C)C)ncnc43)O[C@@H]2CO)cc1 [PUROMYCIN],300,300,,
,,,,COc1ccc(C[C@H](NC(C)=O)C(=O)N[C@H]2[C@@H](O)[C@H](n3cnc4c(N(C)C)ncnc43)O[C@@H]2CO)cc1,,,Active,Active
,,,,CC(=O)N[C@H]1[C@@H](O)[C@H](n2cnc3c(N(C)C)ncnc32)O[C@@H]1CO,,,Active,Active
,,,,CC(=O)N[C@@H](CC(C)C)C(=O)N[C@H]1[C@@H](O)[C@H](n2cnc3c(N(C)C)ncnc32)O[C@@H]1CO,,,Active,Active
,,,,COc1ccc(C[C@H](O)C(=O)N[C@H]2[C@@H](O)[C@H](n3cnc4c(N(C)C)ncnc43)O[C@@H]2CO)cc1,,,Active,Active

# Reference: ChEMBL document CHEMBL4266053, “Puromycins B-E, Naturally Occurring Amino-Nucleosides Produced by the Himalayan Isolate Streptomyces sp. PU-14G” (J Nat Prod, 2018)
